Laboratory results published in ChEMBL document CHEMBL1134763, “Oxidation of N(omega)-hydroxyarginine analogues by NO-synthase: the simple, non amino acid N-butyl N'-hydroxyguanidine is almost as efficient an NO precursor as N(omega)-hydroxyarginine” (J Med Chem, 2001).
Values belong to the molecule of their own block, whether it stands above or below them.

Tests used:
Assay type in all cases: functional
[1] = biological target: T1, Nitric oxide synthase, inducible (Mus musculus) (UniProt P29477); test: Formation of Nitric Oxide by Nitric Oxide synthase II(% relative to NOHA)
T1 sequence (whole entry): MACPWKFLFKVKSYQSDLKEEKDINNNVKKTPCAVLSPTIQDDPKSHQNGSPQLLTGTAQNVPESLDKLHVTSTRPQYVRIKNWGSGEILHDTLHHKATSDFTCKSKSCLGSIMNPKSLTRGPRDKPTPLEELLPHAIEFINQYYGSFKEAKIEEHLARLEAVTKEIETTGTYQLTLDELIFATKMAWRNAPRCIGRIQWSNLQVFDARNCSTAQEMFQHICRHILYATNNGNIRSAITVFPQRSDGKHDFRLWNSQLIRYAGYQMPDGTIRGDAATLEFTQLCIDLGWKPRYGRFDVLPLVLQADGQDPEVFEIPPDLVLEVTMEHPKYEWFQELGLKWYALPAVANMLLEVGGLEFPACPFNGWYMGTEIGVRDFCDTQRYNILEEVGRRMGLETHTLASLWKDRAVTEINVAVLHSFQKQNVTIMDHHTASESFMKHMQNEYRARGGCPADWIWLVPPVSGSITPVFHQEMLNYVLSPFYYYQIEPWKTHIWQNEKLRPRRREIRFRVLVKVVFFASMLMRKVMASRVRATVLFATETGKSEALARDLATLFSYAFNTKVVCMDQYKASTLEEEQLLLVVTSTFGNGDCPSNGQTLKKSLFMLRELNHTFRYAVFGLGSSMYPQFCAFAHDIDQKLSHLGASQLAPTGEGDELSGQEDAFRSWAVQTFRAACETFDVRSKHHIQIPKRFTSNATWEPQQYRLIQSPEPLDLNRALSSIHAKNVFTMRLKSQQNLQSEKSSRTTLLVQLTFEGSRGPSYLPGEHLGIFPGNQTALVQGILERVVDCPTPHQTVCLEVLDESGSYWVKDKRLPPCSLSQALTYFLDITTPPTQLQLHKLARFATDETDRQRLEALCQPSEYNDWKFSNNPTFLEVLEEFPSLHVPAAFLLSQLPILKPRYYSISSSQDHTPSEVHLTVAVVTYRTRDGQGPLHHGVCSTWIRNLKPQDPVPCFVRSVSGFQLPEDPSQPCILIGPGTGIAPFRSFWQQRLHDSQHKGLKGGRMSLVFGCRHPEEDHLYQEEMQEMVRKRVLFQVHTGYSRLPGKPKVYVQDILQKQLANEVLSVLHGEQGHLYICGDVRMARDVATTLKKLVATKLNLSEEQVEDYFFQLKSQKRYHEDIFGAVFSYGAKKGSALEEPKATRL
How it was run: (§1)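 Purified recombinant NOS (5–50 nM) at 37 °C in 50 mM HEPES pH 7.4 with 1 mM test compound, 1 mM NADPH, 100 μM BH4, 100 U/mL SOD, 100 U/mL catalase, 12–15 μM oxyhemoglobin and 5 mM DTT. NOS I and NOS III runs also contained 1 mM CaCl2 and 10 μg/mL calmodulin. NO was read spectrophotometrically as oxyhemoglobin-to-methemoglobin conversion. Initial rates are given as % of the NOHA rate.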

[2] = biological target: Nitric oxide synthase 1 (Homo sapiens) (UniProt P29475); test: Formation of Nitric Oxide by Nitric Oxide synthase I(% relative to NOHA); how it was run: as §1
Chain of Nitric oxide synthase 1 (Homo sapiens) (P29475 whole entry): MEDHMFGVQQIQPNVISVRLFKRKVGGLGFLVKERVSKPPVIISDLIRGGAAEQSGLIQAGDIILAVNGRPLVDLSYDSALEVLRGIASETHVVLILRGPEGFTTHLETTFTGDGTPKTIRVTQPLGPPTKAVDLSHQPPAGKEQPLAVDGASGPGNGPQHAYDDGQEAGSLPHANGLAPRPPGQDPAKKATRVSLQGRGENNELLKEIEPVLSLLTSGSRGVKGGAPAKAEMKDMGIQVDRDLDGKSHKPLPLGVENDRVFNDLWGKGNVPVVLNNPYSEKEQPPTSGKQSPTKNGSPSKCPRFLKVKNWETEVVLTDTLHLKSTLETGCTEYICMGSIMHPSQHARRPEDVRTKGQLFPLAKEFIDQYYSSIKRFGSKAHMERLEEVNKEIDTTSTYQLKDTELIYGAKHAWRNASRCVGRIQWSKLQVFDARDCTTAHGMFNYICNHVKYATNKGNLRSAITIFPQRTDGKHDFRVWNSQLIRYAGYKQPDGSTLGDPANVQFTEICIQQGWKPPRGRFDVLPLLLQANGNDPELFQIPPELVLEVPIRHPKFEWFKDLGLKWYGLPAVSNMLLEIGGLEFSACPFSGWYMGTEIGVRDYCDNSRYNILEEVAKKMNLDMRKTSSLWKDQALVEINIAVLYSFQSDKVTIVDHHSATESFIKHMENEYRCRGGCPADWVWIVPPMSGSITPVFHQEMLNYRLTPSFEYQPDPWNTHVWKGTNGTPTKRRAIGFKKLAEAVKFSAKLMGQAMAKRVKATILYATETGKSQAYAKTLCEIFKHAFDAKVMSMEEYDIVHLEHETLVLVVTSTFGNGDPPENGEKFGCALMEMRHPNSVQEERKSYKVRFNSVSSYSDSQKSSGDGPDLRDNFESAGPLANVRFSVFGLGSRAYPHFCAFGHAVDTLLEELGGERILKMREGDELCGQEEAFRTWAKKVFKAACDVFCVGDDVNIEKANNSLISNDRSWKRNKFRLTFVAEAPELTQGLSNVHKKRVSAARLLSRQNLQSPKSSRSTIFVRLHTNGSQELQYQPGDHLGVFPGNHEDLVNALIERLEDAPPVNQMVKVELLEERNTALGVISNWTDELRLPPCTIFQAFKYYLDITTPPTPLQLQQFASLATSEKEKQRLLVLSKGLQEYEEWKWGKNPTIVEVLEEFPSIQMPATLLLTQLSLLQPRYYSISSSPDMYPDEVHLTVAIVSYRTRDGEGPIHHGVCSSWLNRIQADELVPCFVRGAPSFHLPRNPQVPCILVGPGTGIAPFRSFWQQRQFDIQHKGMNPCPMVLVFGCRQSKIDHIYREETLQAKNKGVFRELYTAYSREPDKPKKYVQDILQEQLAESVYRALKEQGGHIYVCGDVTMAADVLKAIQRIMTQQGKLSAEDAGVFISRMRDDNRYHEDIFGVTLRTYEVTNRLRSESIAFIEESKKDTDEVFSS

[3] = biological target: T2, Nitric oxide synthase 3 (Homo sapiens) (UniProt P29474); test: Formation of Nitric Oxide by Nitric Oxide synthase III(% relative to NOHA); how it was run: as §1
T2 sequence (whole entry): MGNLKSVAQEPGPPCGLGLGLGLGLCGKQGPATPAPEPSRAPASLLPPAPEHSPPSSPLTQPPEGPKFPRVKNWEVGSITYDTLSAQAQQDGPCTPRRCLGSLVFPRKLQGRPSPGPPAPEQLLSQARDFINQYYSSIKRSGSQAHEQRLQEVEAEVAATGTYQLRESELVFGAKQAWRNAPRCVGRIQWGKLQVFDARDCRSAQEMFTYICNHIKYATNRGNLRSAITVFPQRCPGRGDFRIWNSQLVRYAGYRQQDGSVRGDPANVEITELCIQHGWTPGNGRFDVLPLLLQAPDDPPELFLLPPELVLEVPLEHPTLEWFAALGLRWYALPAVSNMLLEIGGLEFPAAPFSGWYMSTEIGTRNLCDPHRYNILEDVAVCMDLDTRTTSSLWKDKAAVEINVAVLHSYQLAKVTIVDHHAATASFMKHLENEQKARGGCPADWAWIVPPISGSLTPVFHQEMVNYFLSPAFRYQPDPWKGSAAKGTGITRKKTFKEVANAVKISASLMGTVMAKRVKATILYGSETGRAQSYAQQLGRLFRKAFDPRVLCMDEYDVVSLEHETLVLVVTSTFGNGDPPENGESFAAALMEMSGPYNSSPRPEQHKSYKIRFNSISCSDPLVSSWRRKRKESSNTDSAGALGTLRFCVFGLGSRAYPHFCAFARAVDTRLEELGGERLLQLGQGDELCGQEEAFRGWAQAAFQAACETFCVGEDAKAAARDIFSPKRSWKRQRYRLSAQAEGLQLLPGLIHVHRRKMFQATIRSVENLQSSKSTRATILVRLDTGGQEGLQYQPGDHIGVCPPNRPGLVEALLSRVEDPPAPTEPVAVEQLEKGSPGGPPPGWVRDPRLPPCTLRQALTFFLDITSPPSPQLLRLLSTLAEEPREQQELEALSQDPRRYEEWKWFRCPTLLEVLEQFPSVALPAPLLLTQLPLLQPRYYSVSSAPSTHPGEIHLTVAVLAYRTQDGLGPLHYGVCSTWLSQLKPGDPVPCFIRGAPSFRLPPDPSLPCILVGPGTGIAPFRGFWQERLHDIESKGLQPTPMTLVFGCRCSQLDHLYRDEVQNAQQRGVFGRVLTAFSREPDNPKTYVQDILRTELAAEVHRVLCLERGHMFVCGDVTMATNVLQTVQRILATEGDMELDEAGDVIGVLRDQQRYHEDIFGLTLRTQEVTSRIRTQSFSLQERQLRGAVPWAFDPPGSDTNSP

[4] = biological target: T1, Nitric oxide synthase, inducible (Mus musculus); test: (§2) Compound was evaluated for the kinetic constants for Nitric Oxide formation from oxidation by NOS II
How it was run: (§3)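 Recombinant purified NOS II was run in the hemoglobin assay at 37 °C in 50 mM HEPES pH 7.4 with NADPH, BH4, SOD, catalase and DTT, over varying substrate concentrations. Initial NO-formation rates gave saturation kinetics. Km (μM) and kcat (min⁻¹) were derived from Lineweaver-Burk plots, and kcat/Km is expressed in μM⁻¹ min⁻¹.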

[5] = Ratio between Km (uM) and Kcat (1/min) was determined; how it was run: as §3
[6] = substrate: CCCCC/N=C(/N)NO; test: as §2; how it was run: as §3
[7] = substrate: CCCCN/C(N)=N/O; test: as §2; how it was run: as §3
[8] = substrate: N/C(=N/CCCC(N)C(=O)O)NO; test: as §2; how it was run: as §3
[9] = substrate: N/C(=N/CCCCC(N)C(=O)O)NO; test: as §2; how it was run: as §3
[10] = substrate: N=C(NO)Nc1ccc(Cl)cc1; test: as §2; how it was run: as §3

Molecule: CCCCN/C(N)=N/O
k cat [4]: 5.33 s⁻¹
Initial rates [1]: 68
Initial rates [2]: 65
k cat/Km [5]: 96700 M⁻¹ s⁻¹
Initial rates [3]: 41

Molecule: N=C(NO)Nc1ccc(Cl)cc1
k cat [4]: 1.67 s⁻¹
k cat/Km [5]: 3330 M⁻¹ s⁻¹

Molecule: N/C(=N/CCCCC(N)C(=O)O)NO (stereo unspecified)
k cat [4]: 6.83 s⁻¹
Initial rates [1]: 55
Initial rates [2]: 82
k cat/Km [5]: 46700 M⁻¹ s⁻¹
Initial rates [3]: 70

Molecule: NCCCC/N=C(/N)NO
Initial rates [1]: 8
Initial rates [2]: 2
Initial rates [3]: < 0.5

Molecule: CCCCCC/N=C(/N)NO
Initial rates [1]: 1
Initial rates [2]: 2
Initial rates [3]: < 0.5

B1: Nitric oxide synthase, inducible (Mus musculus), P29477 (protein)
chain: T1 sequence (whole entry)
Km [6]: 310 µM
Km [7]: 55 µM
Km [8]: 40 µM
Km [9]: 146 µM
Km [10]: 500 µM

The next lines start with the values.

Initial rates [1]: < 0.5
Initial rates [2]: < 0.5
Initial rates [3]: < 0.5
Molecule: NC(=NCCCC(=O)O)NO

Initial rates [1]: < 0.5
Initial rates [2]: < 0.5
Initial rates [3]: < 0.5
Molecule: N/C(=N/CC(N)C(=O)O)NO (stereo unspecified)

Initial rates [1]: 15
Initial rates [2]: 36
Initial rates [3]: 41
Molecule: CCC/N=C(/N)NO

Initial rates [1]: < 0.5
Initial rates [2]: < 0.5
Initial rates [3]: < 0.5
Molecule: NCCCN/C(N)=N/O

k cat [4]: 4.67 s⁻¹
Initial rates [1]: 25
Initial rates [2]: 34
k cat/Km [5]: 15000 M⁻¹ s⁻¹
Initial rates [3]: < 0.5
Molecule: CCCCC/N=C(/N)NO

k cat [4]: 8 s⁻¹
Initial rates [1]: 100
Initial rates [2]: 100
k cat/Km [5]: 200000 M⁻¹ s⁻¹
Initial rates [3]: 100
Molecule: N/C(=N/CCCC(N)C(=O)O)NO (stereo unspecified)

Initial rates [1]: 1
Initial rates [2]: < 0.5
Initial rates [3]: 2
Molecule: N/C(=N/CCCCC(=O)O)NO

Initial rates [1]: < 0.5
Initial rates [2]: < 0.5
Initial rates [3]: < 0.5
Molecule: NC(=NCCC(N)C(=O)O)NO (stereo unspecified)
